From ChEMBL document CHEMBL1155664, “New carbazole alkaloids from Clausena anisata with antitumor promoting activity” (J Nat Prod, 2000) come the findings set out here.

Common to all, as to format: cell-based
A short description of data set [1]: Cytotoxicity against human Raji cells assessed as cell viability at 32 nmol by trypan blue assay. To be noted: read-out: Activity. In outline: (§1)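 Raji cells treated with compound together with TPA (32 pmol, 20 ng/mL) at mole ratios to TPA of 10, 100, 500 or 1000 (0.32, 3.2, 16, 32 nmol). Viability determined by trypan blue staining 2 days after treatment. At least 60% viability is needed for the EBV-EA result to be valid.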

Data set [2] is described as follows: Cytotoxicity against human Raji cells assessed as cell viability at 3.2 nmol by trypan blue assay. The conditions noted are these: read-out: Activity. In outline: as §1
Data set [3] is described as follows: Cytotoxicity against human Raji cells assessed as cell viability at 16 nmol by trypan blue assay. The conditions noted are these: read-out: Activity. Put shortly: as §1
Data set [4] has as its system Raji. The data set is described as follows: Inhibition of 12-O-tetradecanoylphorbol-13-acetate-induced EBV-early antigen activation in human Raji cells assessed as EA activation at 0.32 nmol relative to 12-O-tetradecanoylphorbol-13-acetate. Further details: scale not given: the % may be the effect or the level left. To be noted: human gammaherpesvirus 4. Put shortly: (§2)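 Raji cells induced with TPA (32 pmol = 20 ng/mL) plus compound at 10, 100, 500 or 1000 mol ratio/TPA (0.32, 3.2, 16, 32 nmol). EBV early antigen activation expressed as % of the TPA-only positive control (100%), given with S.D. Results count only where Raji viability stays at or above 60% at 2 days.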

Data set [5] concerns Raji. The data set is described as follows: Inhibition of 12-O-tetradecanoylphorbol-13-acetate-induced EBV-early antigen activation in human Raji cells assessed as EA activation at 3.2 nmol relative to 12-O-tetradecanoylphorbol-13-acetate. Set-up: scale not given: the % may be the effect or the level left. The conditions noted are these: human gammaherpesvirus 4. In outline:
as §2

Data set [6] is described as follows: Cytotoxicity against human Raji cells assessed as cell viability at 0.32 nmol by trypan blue assay. To be noted: read-out: Activity. Put shortly:
as §1

Data set [7] has as its system Raji. The data set is described as follows: Inhibition of 12-O-tetradecanoylphorbol-13-acetate-induced EBV-early antigen activation in human Raji cells assessed as EA activation at 16 nmol relative to 12-O-tetradecanoylphorbol-13-acetate. Further details: scale not given: the % may be the effect or the level left. To be noted: human gammaherpesvirus 4. In outline:
as §2

The test system of data set [8] is Raji. The data set can be described thus: Inhibition of 12-O-tetradecanoylphorbol-13-acetate-induced EBV-early antigen activation in human Raji cells assessed as EA activation at 32 nmol relative to 12-O-tetradecanoylphorbol-13-acetate. The conditions noted are these: human gammaherpesvirus 4. Further details: scale not given: the % may be the effect or the level left. In outline: as §2

As to `COC(=O)c1ccc2[nH]c3ccccc3c2c1`, in data set [1], the viability at 32 nmol was found to be 60%. The viability at 3.2 nmol in data set [2] was more than 80%. Further, the viability at 16 nmol in data set [3] is more than 80%. The Activity in data set [4] came to 100%; in data set [5], 81.4%; in data set [7], 46.3%; in data set [8], 21.7%. In addition, in data set [6], the viability at 0.32 nmol was more than 80%.
Take `C=C(C)C1Cc2c(cc(O)c3[nH]c4ccccc4c23)C(=O)O1` (configuration not stated) [CLAUSAMINE A]: in data set [1], the viability at 32 nmol was determined as 60%. Also, in data set [2], the viability at 3.2 nmol is more than 80%. For the same compound, the viability at 16 nmol in data set [3] was found to be 70%. In addition, the Activity is 95.5% in data set [4], 73.7% in data set [5], 28.3% in data set [7] and 15.4% in data set [8]. Also, in data set [6], the viability at 0.32 nmol was more than 80%.
`C=C(C)C1Cc2c(cc(OC)c3[nH]c4ccccc4c23)C(=O)O1` (configuration not stated) [CLAUSAMINE B]: the viability at 32 nmol in data set [1] came out at 60%. Moreover, in data set [2], the viability at 3.2 nmol was more than 80%. The viability at 16 nmol in data set [3] is 70%. The Activity in data set [4] turned out to be 100%; in data set [5] it was 78.2%; in data set [7], 39.2%; in data set [8] it was 18.3%. The viability at 0.32 nmol in data set [6] was more than 80%.
As for `COc1cc2c(c3c1[nH]c1ccccc13)CC(C(C)(C)O)OC2=O` (configuration not stated) [CLAUSAMINE C], the viability at 32 nmol in data set [1] is 60%. Besides, the viability at 3.2 nmol in data set [2] was more than 80%. In data set [3], the viability at 16 nmol worked out at 70%. The Activity in data set [4] stood at 92.3%; in data set [5], 72%; in data set [7], 27.2%; in data set [8] it was 12.4%. For the same compound, the viability at 0.32 nmol in data set [6] was more than 80%.
Consider `COC(=O)c1cc(OC)c2[nH]c3ccccc3c2c1CC=C(C)C` [CLAUSAMINE], for which the viability at 32 nmol in data set [1] was 60%. Besides, the viability at 3.2 nmol in data set [2] is more than 80%. For the same compound, in data set [3], the viability at 16 nmol was found to be 70%. The Activity in data set [4] worked out at 92.3%; in data set [5] it was 66%; in data set [7], 34.2%; in data set [8], 18.2%. In addition, the viability at 0.32 nmol in data set [6] is more than 80%.
For the compound `COC(=O)c1cc(O)c2[nH]c3ccccc3c2c1` [CLAUSINE E], the viability at 32 nmol in data set [1] turned out to be 60%. Besides, the viability at 3.2 nmol in data set [2] was more than 80%. The viability at 16 nmol in data set [3] is more than 80%. The Activity in data set [4] is 100%; in data set [5] it was 74.6%; in data set [7] it was 42.4%; in data set [8] it was 27.4%. The viability at 0.32 nmol in data set [6] is more than 80%.
With `COC(=O)c1cc(O)c2[nH]c3ccccc3c2c1CC=C(C)C` [CLAUSINE F], in data set [1], the viability at 32 nmol was 60%. In data set [2], the viability at 3.2 nmol is more than 80%. For the same compound, in data set [3], the viability at 16 nmol is more than 80%. Besides, the Activity in data set [4] was 94.6%; in data set [5], 69.8%; in data set [7] it was 37.5%; in data set [8], 20.2%. In addition, in data set [6], the viability at 0.32 nmol was more than 80%.
For the compound `COc1cc(C=O)c(CC=C(C)C)c2c1[nH]c1ccccc12` [EKEBERGININE], the viability at 32 nmol in data set [1] was 60%. For the same compound, the viability at 3.2 nmol in data set [2] is more than 80%. The viability at 16 nmol in data set [3] is more than 80%. For the same compound, the Activity in data set [4] turned out to be 90.3%; in data set [5], 63.5%; in data set [7], 22.4%; in data set [8] it was 10.5%. Moreover, the viability at 0.32 nmol in data set [6] was more than 80%.
In the case of `O=Cc1cc(O)c2[nH]c3ccccc3c2c1` [O-DEMETHYLMURRAYANINE], the viability at 32 nmol in data set [1] was 60%. Also, in data set [2], the viability at 3.2 nmol is more than 80%. For the same compound, in data set [3], the viability at 16 nmol is more than 80%. The Activity amounted to 100% in data set [4], 69.4% in data set [5], 40.3% in data set [7] and 25.2% in data set [8]. In data set [6], the viability at 0.32 nmol is more than 80%.
